# Tests used:
# Escherichia coli [1] = test: In vitro antibacterial activity against gram negative Escherichia coli KNK 437; type: functional; conditions: Escherichia coli; read-out: MIC
# In short: (§1)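 Agar dilution MIC determination following the National Committee for Clinical Laboratory Standards recommendations.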
# Pseudomonas aeruginosa [2] = test: In vivo efficacy against Pseudomonas aeruginosa 5007 in mouse protection test after subcutaneous administration; type: functional; conditions: Pseudomonas aeruginosa, sc; read-out: ED50
# In short: (§2)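 Mouse protection model: mice infected intravenously with 100-fold LD50 of the organism. Compound given by subcutaneous injection or oral gavage at 1 and 5 h after infection, over a dose range. Deaths tracked for 7 days post-inoculation. ED50 is the dose giving 50% survival of treated mice over the trial.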
# Streptococcus pyogenes = test: In vitro antibacterial activity against gram positive Streptococcus pyogenes 930; type: functional; in short: as §1
# Enterococcus faecium = test: In vitro antibacterial activity against gram-positive Enterococcus faecium ATCC 8043; type: functional; in short: as §1
# Mus musculus [3] = test: IIn vivo efficacy against Escherichia coli JUHL in mouse protection test after administration by oral gavage; type: functional; in short: as §2
# Pseudomonas aeruginosa [4] = test: In vitro antibacterial activity against gram negative P. aeruginosa DPHP 5263; type: functional; in short: as §1
# Pseudomonas aeruginosa [5] = test: In vitro antibacterial activity against Gram-negative Pseudomonas aeruginosa 5007; type: functional; in short: as §1
# Staphylococcus aureus [6] = test: In vitro antibacterial activity against gram-positive Staphylococcus aureus 1775; type: functional; in short: as §1
# Staphylococcus aureus [7] = test: In vitro antibacterial activity against gram-positive Staphylococcus aureus NCTC 10649M; type: functional; in short: as §1
# Mus musculus [8] = test: In vivo efficacy against Pseudomonas aeruginosa 5007 in mouse protection test […]; type: functional; in short: as §2
# Burkholderia cepacia = test: In vitro antibacterial activity against gram negative Pseudomonas cepacia 2961; type: functional; in short: as §1
# Staphylococcus aureus [9] = test: In vivo efficacy against Staphylococcus aureus NCTC 10649M in mouse; type: functional; conditions: Staphylococcus aureus; read-out: ED50; in short: as §2
# Staphylococcus aureus [10] = test: In vivo efficacy against Staphylococcus aureus NCTC 10649M in mouse protection test after p.o. administration.; type: functional; conditions: Staphylococcus aureus, po; read-out: ED50; in short: as §2
# Escherichia coli [11] = test: In vivo efficacy against Escherichia coli JUHL in mouse protection test after subcutaneous administration; type: functional; conditions: Escherichia coli, sc; read-out: ED50; in short: as §2
# Mus musculus [12] = test: In vivo efficacy against Pseudomonas aeruginosa 5007 in mouse protection test after administration by oral gavage.; type: functional; in short: as §2
# Escherichia coli [13] = test: In vivo efficacy against Escherichia coli JUHL in mouse protection test after p.o. administration.; type: functional; conditions: Escherichia coli, po; read-out: ED50; in short: as §2
# Mus musculus [14] = test: In vivo efficacy against Streptococcus pneumoniae ATCC 6303 in mouse protection test after administration by oral gavage; type: functional; in short: as §2
# Streptococcus pneumoniae = test: In vivo efficacy against Streptococcus pneumoniae ATCC 6303 in mouse protection test after s.c. administration.; type: functional; conditions: Streptococcus pneumoniae, sc; read-out: ED50; in short: as §2
# Pseudomonas aeruginosa [15] = test: In vivo efficacy against Pseudomonas aeruginosa 5007 in mouse protection test after administration by oral gavage; type: functional; conditions: Pseudomonas aeruginosa, po; read-out: ED50; in short: as §2
# Mus musculus [16] = test: In vivo efficacy against Escherichia coli JUHL in mouse protection test after administration by oral gavage.; type: functional; in short: as §2
# Escherichia coli [17] = test: In vitro antibacterial activity against Escherichia coli KNK 437 a ciprofloxacin less sensitive strain; type: functional; in short: as §1
# Pseudomonas aeruginosa [18] = test: Not Plasmodium species; type: functional
# Mus musculus [19] = test: In vivo efficacy against Staphylococcus aureus NCTC 10649M in mouse protection test
# Mus musculus [20] = test: InIn vivo efficacy against Escherichia coli JUHL in mouse protection test after administration by oral gavage; type: functional; in short: as §2
# [21] = Streptococcus pyogenes, read-out: MIC
# [22] = Enterococcus faecium, ATCC 8043, read-out: MIC
# [23] = Pseudomonas aeruginosa, DPHP 5263, read-out: MIC
# [24] = Pseudomonas aeruginosa, read-out: MIC
# [25] = Staphylococcus aureus, read-out: MIC
# [26] = Staphylococcus aureus, NCTC 10649, read-out: MIC
# [27] = Burkholderia cepacia, read-out: MIC
SMILES,MIC (Escherichia coli [1]) [µg/mL],MIC (Streptococcus pyogenes; [21]) [µg/mL],MIC (Enterococcus faecium; [22]) [µg/mL],MIC (Pseudomonas aeruginosa [4]; [23]) [µg/mL],MIC (Pseudomonas aeruginosa [5]; [24]) [µg/mL],MIC (Staphylococcus aureus [6]; [25]) [µg/mL],MIC (Staphylococcus aureus [7]; [26]) [µg/mL],MIC (Burkholderia cepacia; [27]) [µg/mL],ED50 (Pseudomonas aeruginosa [2]) [mg/kg],ED50 (Staphylococcus aureus [9]) [mg/kg],ED50 (Staphylococcus aureus [10]) [mg/kg],ED50 (Escherichia coli [11]) [mg/kg],ED50 (Escherichia coli [13]) [mg/kg],ED50 (Mus musculus [14]) [mg/kg],ED50 (Streptococcus pneumoniae) [mg/kg],ED50 (Pseudomonas aeruginosa [15]) [mg/kg],other results
Cc1c(N2CC[C@@H]3NCCC[C@@H]32)c(F)cn2c(=O)c(C(=O)O)cc(C3CC3)c12,0.78,1.56,3.1,100,3.1,12.5,0.2,25,> 32,7,23.9,4.4,,,,,ED50 (Mus musculus [3]): > 10 mg/kg; ED50 (Mus musculus [8]): > 50 mg/kg
Cc1c(N2CC[C@@H](C)[C@H](N)C2)c(F)cn2c(=O)c(C(=O)O)cc(C3CC3)c12,,,,,,,,,24.5,1,4.3,0.6,3,1,2.1,,ED50 (Mus musculus [12]): > 50 mg/kg
Cc1c(N2CC[C@@H]3[C@H](N)[C@@H]3C2)c(F)cn2c(=O)c(C(=O)O)cc(C3CC3)c12,0.2,0.05,0.05,6.2,0.39,1.56,0.02,3.1,,,4.1,0.9,5,,,,ED50 (Mus musculus [19]): 1.2 mg/kg
Cc1c(N2CC[C@H](N)C2)c(F)cn2c(=O)c(C(=O)O)cc(C3CC3)c12 (stereo in doubt; -(S)-3i) [ABT-719],,,,,,,,,,,,,,,,,MIC (Streptococcus pyogenes): 0.02 µg/mL; MIC (Enterococcus faecium): 0.02 µg/mL; MIC (Pseudomonas aeruginosa [4]): 0.39 µg/mL; MIC (Pseudomonas aeruginosa [5]): 0.05 µg/mL; MIC (Staphylococcus aureus [6]): 0.78 µg/mL; MIC (Staphylococcus aureus [7]): 0.01 µg/mL; MIC (Burkholderia cepacia): 0.39 µg/mL; MIC (Escherichia coli [17]): 0.02 µg/mL
Cc1c(N2CC[C@@H](NCCF)C2)c(F)cn2c(=O)c(C(=O)O)cc(C3CC3)c12,1.56,0.05,0.1,25,1.56,0.39,0.02,1.56,> 32,,9.6,4.4,34.1,30.7,8,> 50,ED50 (Mus musculus [19]): 2.1 mg/kg

# Now from value to compound, other results behind:
MIC (Escherichia coli [1]) [µg/mL],MIC (Streptococcus pyogenes; [21]) [µg/mL],MIC (Enterococcus faecium; [22]) [µg/mL],MIC (Pseudomonas aeruginosa [4]; [23]) [µg/mL],MIC (Pseudomonas aeruginosa [5]; [24]) [µg/mL],MIC (Staphylococcus aureus [6]; [25]) [µg/mL],MIC (Staphylococcus aureus [7]; [26]) [µg/mL],MIC (Burkholderia cepacia; [27]) [µg/mL],SMILES,ED50 (Pseudomonas aeruginosa [2]) [mg/kg],ED50 (Staphylococcus aureus [9]) [mg/kg],ED50 (Staphylococcus aureus [10]) [mg/kg],ED50 (Escherichia coli [11]) [mg/kg],ED50 (Escherichia coli [13]) [mg/kg],ED50 (Mus musculus [14]) [mg/kg],ED50 (Streptococcus pneumoniae) [mg/kg],ED50 (Pseudomonas aeruginosa [15]) [mg/kg],other results
,0.1,0.1,6.2,0.2,6.2,0.05,3.1,Cc1c(N2C[C@H]3CNC[C@H]3C2)c(F)cn2c(=O)c(C(=O)O)cc(C3CC3)c12,6.4,1.2,12.5,0.7,,25.2,1.3,58.7,ED50 (Mus musculus [16]): 5 mg/kg; MIC (Escherichia coli [17]): 0.2 µg/mL
0.39,0.2,0.2,> 100,,0.78,0.02,0.78,Cc1c(N2CCCC2)c(F)cn2c(=O)c(C(=O)O)cc(C3CC3)c12,,> 12,,> 50,,,,,MIC (Pseudomonas aeruginosa [18]): 0.78 µg/mL
0.39,0.02,0.05,,0.39,0.39,0.01,3.1,Cc1c(N2CC[C@H](C)[C@@H](N)C2)c(F)cn2c(=O)c(C(=O)O)cc(C3CC3)c12,,0.5,1.9,1.7,,,,,ED50 (Mus musculus [20]): 2.3 mg/kg
0.2,0.1,0.1,12.5,0.39,0.78,0.02,1.56,Cc1c(N2C[C@H](C3CC3)[C@@H](N)C2)c(F)cn2c(=O)c(C(=O)O)cc(C3CC3)c12,> 32,3,11.2,1.2,> 10,> 50,> 8,> 50,

# Source: ChEMBL document CHEMBL1132437, “Synthesis and antimicrobial activity of 4H-4-oxoquinolizine derivatives: consequences of structural modification at the C-8 position” (1999)
